pKi: −log10 of the molar value. The source made the active and inactive calls. The calls are words filed in the database; no cut-off is given here.
Tests used:
[1] = Competitive inhibition of calf DNA polymerase alpha using dTTP as substrate by Dixon plot analysis; set-up: species or system Bos taurus
Summary of the method: (§1)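 Kinetics ran in the standard pol assay at 37 °C for 60 min. Either poly(dA)/oligo(dT)18 (A/T = 2/1) or dTTP was varied, with inhibitor at 0, 10, 20 and 30 μM. Km and Vmax came from Lineweaver–Burk plots and Ki from Dixon plots. Pol α was purified from calf thymus by immunoaffinity chromatography.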

Bos taurus [2] = species on record: Bos taurus; experiment: Competitive inhibition of calf DNA polymerase alpha using dTTP as substrate up to 30 uM by Lineweaver-Burk plot analysis; summary of the method: as §1
[3] = Non-competitive inhibition of calf DNA polymerase alpha using ploy(dA)/oligo(dT)18 as substrate by Dixon plot analysis; set-up: species or system Bos taurus; summary of the method: as §1
DNA polymerase kappa [4] = target: T1, DNA polymerase kappa (Homo sapiens, UniProt Q9UBT6); experiment: Competitive inhibition of human C-terminal-His6-tagged DNA polymerase kappa expressed in Escherichia coli using dTTP as substrate by Dixon plot analysis; summary of the method: as §1
T1 sequence (Q9UBT6 whole entry): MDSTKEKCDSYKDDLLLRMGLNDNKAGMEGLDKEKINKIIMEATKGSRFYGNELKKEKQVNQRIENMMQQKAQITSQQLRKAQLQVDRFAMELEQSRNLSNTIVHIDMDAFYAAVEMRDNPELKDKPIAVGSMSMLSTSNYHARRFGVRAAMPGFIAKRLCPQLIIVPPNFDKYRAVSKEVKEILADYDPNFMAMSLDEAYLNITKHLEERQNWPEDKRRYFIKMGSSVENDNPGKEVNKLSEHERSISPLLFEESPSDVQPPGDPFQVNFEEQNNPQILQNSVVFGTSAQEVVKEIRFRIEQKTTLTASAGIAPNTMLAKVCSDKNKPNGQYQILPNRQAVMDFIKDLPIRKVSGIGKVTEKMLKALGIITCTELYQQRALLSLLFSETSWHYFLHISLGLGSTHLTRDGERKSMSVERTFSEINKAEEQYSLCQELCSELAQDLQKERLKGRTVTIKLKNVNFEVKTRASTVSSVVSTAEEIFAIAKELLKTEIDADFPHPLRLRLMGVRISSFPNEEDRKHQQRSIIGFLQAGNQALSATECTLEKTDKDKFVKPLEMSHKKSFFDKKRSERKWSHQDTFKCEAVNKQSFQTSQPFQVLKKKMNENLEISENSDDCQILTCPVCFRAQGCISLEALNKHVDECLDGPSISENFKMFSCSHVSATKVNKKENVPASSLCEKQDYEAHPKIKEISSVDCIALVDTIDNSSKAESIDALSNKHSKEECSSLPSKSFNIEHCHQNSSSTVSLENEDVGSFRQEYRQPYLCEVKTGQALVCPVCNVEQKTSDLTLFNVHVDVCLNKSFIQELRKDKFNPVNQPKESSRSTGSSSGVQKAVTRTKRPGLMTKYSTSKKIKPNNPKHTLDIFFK

Bos taurus [5] = species on record: Bos taurus; experiment: Non-competitive inhibition of calf DNA polymerase alpha using ploy(dA)/oligo(dT)18 as substrate up to 30 uM by Lineweaver-Burk plot analysis; summary of the method: as §1
DNA polymerase kappa [6] = target: T1, DNA polymerase kappa; experiment: Non-competitive inhibition of human C-terminal-His6-tagged DNA polymerase kappa expressed in Escherichia coli using ploy(dA)/oligo(dT)18 as substrate by Dixon plot analysis; summary of the method: as §1

Structure (SMILES): C/C=C/C1=CC2=CC(=O)[C@@](C)(OC(=O)c3c(C)cc(O)cc3O)[C@@H](O)[C@@H]2CO1 [PINOPHILIN A]
- pKi [1]: 5.02
- inhibition (Bos taurus [2]): Active
- pKi [3]: 4.86
- pKi (DNA polymerase kappa [4]): 5.01
- inhibition (Bos taurus [5]): Active
- pKi (DNA polymerase kappa [6]): 4.74

From ChEMBL document CHEMBL2010709, “Pinophilins A and B, inhibitors of mammalian A-, B-, and Y-family DNA polymerases and human cancer cell proliferation” (J Nat Prod, 2012)
